Experiment [1] has as its target GABA-A receptor; anion channel (Bos taurus) (UniProt P10063+P08220+P20237+P08219+P10064+P22300). The conditions noted are these: Brain membranes, at 0.5 µM.
Experiment [2] addresses GABA-A receptor; anion channel. As to the kind of experiment: Inhibition of [3H]-Ro- 15-1788 binding to GABA-A benzodiazepine receptor of bovine brain membranes. Format: cell membranes, Bos taurus. The method in brief: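 Bovine cerebral cortex membranes, freeze–thawed and washed in 50 mM Tris-citrate pH 7.4; competition against [3H]Ro 15-1788 by filtration. […] Ki as mean ± SEM of three determinations.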

The subject of experiment [3] is Mus musculus. As to the kind of experiment: Antagonistic effect against PTZ (80 mg/kg, sc) convulsant action in mice. Format: functional.
The test system of experiment [4] is Mus musculus. As to the kind of experiment: Convulsant effect in mice following subconvulsant PTZ(40 mg/kg, sc) dose, ineffective to 250 mg/kg. Format: functional, organism-based. More on the design: dose 250 mg/kg.
In experiment [5] the test system is Mus musculus. As to the kind of experiment: Antagonistic effect against the anticonvulsant Diazepam (2.5 mg/kg, ip) effect in mice after PTZ (80mg/kg, sc) dose, ineffective to 250 mg/kg. More on the design: dose 250 mg/kg. The class given is functional, organism-based.
Experiment [6] deals with Mus musculus. As to the kind of experiment: Antagonistic effect against PTZ (80 mg/kg, sc) convulsant action in mice (ineffective). Format: functional, organism-based. The method in brief:
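Groups of 10 mice received graded ip doses (up to 250 mg/kg), suspended in 20% dilute Emulphor (1:1 w/w with ethanol)–80% saline, or vehicle alone. PTZ 80 mg/kg sc followed 30 min later. ED50 was the dose protecting 50% of mice from convulsions. Values are means of at least three determinations.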

Experiment [7] concerns Mus musculus. As to the kind of experiment: Convulsant effect in mice following subconvulsant PTZ(40 mg/kg, sc) dose. The class given is functional. The method in brief: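 Groups of 10 mice were given graded ip doses (up to 250 mg/kg) in 20% dilute Emulphor–80% saline, or vehicle alone. A subconvulsant dose of PTZ (40 mg/kg sc) followed 30 min later. ED50 was the dose inducing convulsions in 50% of mice. Values are means of at least three determinations.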

For experiment [8], the system named is Mus musculus. As to the kind of experiment: Antagonistic effect against the anticonvulsant Diazepam (2.5 mg/kg, ip) effect in mice after PTZ (80 mg/kg, sc) dose. The class given is functional.

Molecules are shown by their SMILES. Activity calls are given as the source filed them. No cut-off for these calls is given here.

`O=C1CN=C(c2ccccc2Cl)c2cc([N+](=O)[O-])ccc2N1` gave a Clonazepam in experiment [1] of 100%.

In experiment [2], `O=C(NNc1ccc(Cl)cc1)C(=O)c1c[nH]c2ccccc12` yielded a Ki of 62 nM. The molecule further displayed an ED50 in experiment [3] of 25 mg/kg. The Proconvulsant action result in experiment [4] is “inactive”. The Diazepam antagonism result in experiment [5] was “inactive”. This molecule came in with a Clonazepam in experiment [1] of 16%.

On to `CN(NC(=O)C(=O)c1c[nH]c2ccc([N+](=O)[O-])cc12)c1ccccc1`, for which the Ki in experiment [2] amounted to 2400 nM. This molecule came in with a 50% effective dose (ED50) in experiment [3] of 25 mg/kg. Moreover, the Proconvulsant action entry in experiment [4] was “inactive”. Further, the Diazepam antagonism entry in experiment [5] was “inactive”. This molecule yielded a Clonazepam in experiment [1] of 53%.

As to `COC(=O)c1cc2c(cn1)[nH]c1ccccc12` [BETA-CCM], the ED50 entry in experiment [6] is “inactive”. In experiment [7], the Proconvulsant action was 19.4. The molecule also had a Diazepam antagonism in experiment [8] of 0.02.

Consider `COc1ccc(NNC(=O)C(=O)c2c[nH]c3ccccc23)cc1`, for which the Ki in experiment [2] turned out to be 430 nM. In addition, the Clonazepam in experiment [1] was found to be 17%.

Regarding `O=C(NNc1ccc([N+](=O)[O-])cc1)C(=O)c1c[nH]c2ccccc12`, affinity in experiment [2] was put at a Ki of 11 nM. It took a dose of 10 mg/kg to reach the 50% effect level in experiment [3] (ED50). Further, the Proconvulsant action result in experiment [4] was “inactive”. For the same molecule, the Diazepam antagonism entry in experiment [5] was “inactive”. In experiment [1], this molecule showed a Clonazepam of 20%.

Regarding `Cn1cc(C(=O)C(=O)NNc2ccccc2)c2ccccc21`, in experiment [2], the affinity, expressed as Ki, was 1200 nM.

`CN1C(=O)CN=C(c2ccccc2)c2cc(Cl)ccc21` [DIAZEPAM] yielded an ED50 in experiment [3] of 0.4 mg/kg.

`O=C(NNc1ccccc1)C(=O)c1c[nH]c2ccccc12` gave a Ki in experiment [2] of 203 nM. The Clonazepam in experiment [1] turned out to be 20%.

On to `Cc1ccc(NNC(=O)C(=O)c2c[nH]c3ccccc23)cc1`, for which, in experiment [2], the inhibitory constant (Ki) was 290 nM. The molecule further gave a Clonazepam in experiment [1] of 9%.

On to `CCOC(=O)c1ncn2c1CN(C)C(=O)c1cc(F)ccc1-2` [FLUMAZENIL], for which the Proconvulsant action entry in experiment [4] is “inactive”. In addition, in experiment [8], the Diazepam antagonism came to 0.3.

Regarding `O=C(NNc1ccc(F)cc1)C(=O)c1c[nH]c2ccccc12`, in experiment [2], affinity was put at a Ki of 57 nM. Moreover, the 50% effect level in experiment [3] (ED50) was put at a dose of 60 mg/kg. Further, the Proconvulsant action entry in experiment [4] is “inactive”. Also, in experiment [5], the Diazepam antagonism entry is “inactive”. For the same molecule, in experiment [1], the Clonazepam is 18%.

For the molecule `O=C(NNc1ccc(O)cc1)C(=O)c1c[nH]c2ccccc12`, in experiment [2], the Ki amounted to 3400 nM.

As for `Cc1cccc(NNC(=O)C(=O)c2c[nH]c3ccccc23)c1`, the affinity in experiment [2] corresponds to a Ki of 510 nM. The molecule also registered a Clonazepam in experiment [1] of 20%.

On to `Cn1cc(C(=O)C(=O)NNc2ccc([N+](=O)[O-])cc2)c2ccccc21`, for which affinity in experiment [2] was put at a Ki of 455 nM. This counts as sub-micromolar.

One may read the Ki as the equilibrium dissociation constant of an inhibitor or competing ligand from its target. The term ED50 denotes the midpoint of the dose-response relation.

Values taken from ChEMBL document CHEMBL1131119, “N'-Phenylindol-3-ylglyoxylohydrazide derivatives: synthesis, structure-activity relationships, molecular modeling studies, and pharmacological action on brain benzodiazepine receptors” (J Med Chem, 1998).
